From the M2OR odorant receptor database

Tests used:
Settings in all cases: stereoisomer not certain
UniProt Q8VGC6 = molecular target: T1, UniProt Q8VGC6
T1 sequence (whole entry): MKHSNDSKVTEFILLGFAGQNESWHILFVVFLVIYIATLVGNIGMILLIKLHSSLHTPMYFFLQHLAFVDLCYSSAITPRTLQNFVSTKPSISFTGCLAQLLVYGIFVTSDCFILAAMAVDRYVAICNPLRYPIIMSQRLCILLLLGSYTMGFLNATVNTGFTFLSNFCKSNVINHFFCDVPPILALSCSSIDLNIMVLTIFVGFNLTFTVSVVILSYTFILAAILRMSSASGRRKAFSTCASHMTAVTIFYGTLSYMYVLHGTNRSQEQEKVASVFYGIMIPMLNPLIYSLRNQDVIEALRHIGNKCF
Method in brief: (§1)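 Each entry records the cell line, G-protein, co-transfected protein and tags used. Methods varied with the source, often transient luciferase assays in mammalian cell lines. A receptor–molecule pair is called responsive (active) if the original authors judged its signal statistically different from baseline and non-responsive (inactive) otherwise.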

UniProt Q8VGD7 = molecular target: T2, UniProt Q8VGD7
T2 sequence (whole entry): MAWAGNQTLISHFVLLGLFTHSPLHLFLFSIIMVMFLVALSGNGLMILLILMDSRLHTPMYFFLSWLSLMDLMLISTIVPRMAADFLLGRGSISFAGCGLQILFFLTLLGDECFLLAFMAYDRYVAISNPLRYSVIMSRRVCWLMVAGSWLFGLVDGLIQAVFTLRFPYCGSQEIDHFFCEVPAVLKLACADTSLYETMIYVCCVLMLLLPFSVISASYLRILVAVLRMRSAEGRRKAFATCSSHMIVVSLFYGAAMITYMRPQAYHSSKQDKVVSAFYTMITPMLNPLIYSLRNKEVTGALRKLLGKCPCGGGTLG
Method in brief: as §1

UniProt Q8VGH1 = molecular target: T3, UniProt Q8VGH1
T3 sequence (whole entry): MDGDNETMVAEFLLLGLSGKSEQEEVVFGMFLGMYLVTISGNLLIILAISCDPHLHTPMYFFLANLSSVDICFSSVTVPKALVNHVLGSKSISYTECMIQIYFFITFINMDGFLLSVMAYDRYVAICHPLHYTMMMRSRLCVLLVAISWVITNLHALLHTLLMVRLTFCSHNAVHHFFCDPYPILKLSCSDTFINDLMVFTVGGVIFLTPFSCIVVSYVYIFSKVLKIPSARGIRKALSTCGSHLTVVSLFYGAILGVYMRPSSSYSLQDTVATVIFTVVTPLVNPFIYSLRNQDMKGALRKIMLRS
Method in brief: as §1

UniProt Q8VGJ1 = molecular target: T4, UniProt Q8VGJ1
T4 sequence (whole entry): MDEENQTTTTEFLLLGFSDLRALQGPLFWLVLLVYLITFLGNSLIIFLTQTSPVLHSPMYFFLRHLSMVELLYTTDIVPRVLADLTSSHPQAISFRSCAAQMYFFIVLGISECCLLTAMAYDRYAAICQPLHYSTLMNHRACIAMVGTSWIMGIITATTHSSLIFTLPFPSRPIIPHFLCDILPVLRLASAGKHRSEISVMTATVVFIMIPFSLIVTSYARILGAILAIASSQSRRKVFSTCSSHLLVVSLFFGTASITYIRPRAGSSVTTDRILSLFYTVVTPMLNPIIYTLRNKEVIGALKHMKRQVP
Method in brief: as §1

UniProt Q8VGJ3 = molecular target: T5, UniProt Q8VGJ3
T5 sequence (whole entry): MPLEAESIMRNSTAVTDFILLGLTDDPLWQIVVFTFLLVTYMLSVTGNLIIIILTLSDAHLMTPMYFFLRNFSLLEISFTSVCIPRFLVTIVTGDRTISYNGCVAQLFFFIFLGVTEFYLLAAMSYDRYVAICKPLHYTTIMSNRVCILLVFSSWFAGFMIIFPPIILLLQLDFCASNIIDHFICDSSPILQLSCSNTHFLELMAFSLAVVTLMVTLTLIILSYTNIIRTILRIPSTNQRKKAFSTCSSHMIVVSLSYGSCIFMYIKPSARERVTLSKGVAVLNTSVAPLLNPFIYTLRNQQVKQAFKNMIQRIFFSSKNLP
Method in brief: as §1

UniProt Q8VGJ5 = molecular target: T6, UniProt Q8VGJ5
T6 sequence (whole entry): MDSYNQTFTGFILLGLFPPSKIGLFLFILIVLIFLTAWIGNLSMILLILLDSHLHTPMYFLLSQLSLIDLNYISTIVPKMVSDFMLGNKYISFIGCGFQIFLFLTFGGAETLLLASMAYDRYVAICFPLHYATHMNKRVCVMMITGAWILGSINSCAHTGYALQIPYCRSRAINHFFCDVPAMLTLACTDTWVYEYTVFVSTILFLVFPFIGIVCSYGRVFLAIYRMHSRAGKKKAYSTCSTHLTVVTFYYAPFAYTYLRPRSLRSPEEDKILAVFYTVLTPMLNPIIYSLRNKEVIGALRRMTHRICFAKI
Method in brief: as §1

UniProt Q8VGL0 = molecular target: T7, UniProt Q8VGL0
T7 sequence (whole entry): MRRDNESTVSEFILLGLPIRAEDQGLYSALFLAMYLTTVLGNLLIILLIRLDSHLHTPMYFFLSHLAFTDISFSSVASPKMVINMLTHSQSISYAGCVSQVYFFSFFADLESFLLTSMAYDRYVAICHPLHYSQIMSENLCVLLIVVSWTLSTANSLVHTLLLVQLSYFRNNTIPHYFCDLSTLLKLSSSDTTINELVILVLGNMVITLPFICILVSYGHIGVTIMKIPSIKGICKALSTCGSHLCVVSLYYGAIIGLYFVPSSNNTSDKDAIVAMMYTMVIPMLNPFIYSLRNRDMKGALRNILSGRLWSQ
Method in brief: as §1

UniProt Q8VGL7 = molecular target: T8, UniProt Q8VGL7
T8 sequence (whole entry): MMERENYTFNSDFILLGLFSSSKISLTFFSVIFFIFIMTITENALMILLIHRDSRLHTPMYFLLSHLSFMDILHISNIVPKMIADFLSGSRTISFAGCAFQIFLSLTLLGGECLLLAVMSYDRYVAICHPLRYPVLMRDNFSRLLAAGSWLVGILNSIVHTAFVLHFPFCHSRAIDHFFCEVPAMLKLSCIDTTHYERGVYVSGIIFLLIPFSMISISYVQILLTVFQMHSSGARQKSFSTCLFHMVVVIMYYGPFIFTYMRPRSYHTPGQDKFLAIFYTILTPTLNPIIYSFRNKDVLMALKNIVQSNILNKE
Method in brief: as §1

UniProt Q8VGM2 = molecular target: T9, UniProt Q8VGM2
T9 sequence (whole entry): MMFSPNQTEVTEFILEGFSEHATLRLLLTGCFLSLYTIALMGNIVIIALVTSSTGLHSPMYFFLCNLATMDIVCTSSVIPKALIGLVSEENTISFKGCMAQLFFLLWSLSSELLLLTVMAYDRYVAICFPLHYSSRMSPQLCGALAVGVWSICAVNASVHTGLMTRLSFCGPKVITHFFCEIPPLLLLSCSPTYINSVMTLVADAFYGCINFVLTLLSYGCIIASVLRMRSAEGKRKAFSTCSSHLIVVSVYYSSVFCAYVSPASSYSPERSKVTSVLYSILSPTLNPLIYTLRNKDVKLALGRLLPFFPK
Method in brief: as §1

UniProt Q8VGP6 = molecular target: T10, UniProt Q8VGP6
T10 sequence (whole entry): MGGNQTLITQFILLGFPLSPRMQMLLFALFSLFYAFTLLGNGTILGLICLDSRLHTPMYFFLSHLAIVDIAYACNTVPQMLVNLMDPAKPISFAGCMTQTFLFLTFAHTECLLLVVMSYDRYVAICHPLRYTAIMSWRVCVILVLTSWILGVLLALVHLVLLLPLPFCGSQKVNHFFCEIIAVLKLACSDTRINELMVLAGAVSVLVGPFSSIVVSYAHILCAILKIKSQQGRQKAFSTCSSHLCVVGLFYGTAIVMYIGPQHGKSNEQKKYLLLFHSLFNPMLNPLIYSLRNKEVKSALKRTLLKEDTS
Method in brief: as §1

UniProt Q8VGQ3 = molecular target: T11, UniProt Q8VGQ3
T11 sequence (whole entry): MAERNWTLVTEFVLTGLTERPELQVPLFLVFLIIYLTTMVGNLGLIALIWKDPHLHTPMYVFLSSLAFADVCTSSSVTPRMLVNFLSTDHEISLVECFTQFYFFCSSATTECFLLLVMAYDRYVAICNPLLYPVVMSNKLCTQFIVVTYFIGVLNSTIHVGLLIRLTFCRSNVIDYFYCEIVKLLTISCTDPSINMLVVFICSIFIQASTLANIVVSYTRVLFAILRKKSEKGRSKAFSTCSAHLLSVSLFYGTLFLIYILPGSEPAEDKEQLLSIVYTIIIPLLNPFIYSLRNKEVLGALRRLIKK
Method in brief: as §1

UniProt Q8VGT4 = molecular target: T12, UniProt Q8VGT4
T12 sequence (whole entry): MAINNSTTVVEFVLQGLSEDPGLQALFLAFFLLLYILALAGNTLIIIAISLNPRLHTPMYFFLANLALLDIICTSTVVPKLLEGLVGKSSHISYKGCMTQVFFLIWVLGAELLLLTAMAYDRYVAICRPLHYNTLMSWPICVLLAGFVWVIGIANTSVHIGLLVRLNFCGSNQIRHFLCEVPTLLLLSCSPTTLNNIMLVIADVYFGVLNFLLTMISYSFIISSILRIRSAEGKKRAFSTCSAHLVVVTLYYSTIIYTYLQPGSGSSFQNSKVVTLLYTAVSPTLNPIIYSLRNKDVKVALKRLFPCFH
Method in brief: as §1

UniProt Q8VGU3 = molecular target: T13, UniProt Q8VGU3
T13 sequence (whole entry): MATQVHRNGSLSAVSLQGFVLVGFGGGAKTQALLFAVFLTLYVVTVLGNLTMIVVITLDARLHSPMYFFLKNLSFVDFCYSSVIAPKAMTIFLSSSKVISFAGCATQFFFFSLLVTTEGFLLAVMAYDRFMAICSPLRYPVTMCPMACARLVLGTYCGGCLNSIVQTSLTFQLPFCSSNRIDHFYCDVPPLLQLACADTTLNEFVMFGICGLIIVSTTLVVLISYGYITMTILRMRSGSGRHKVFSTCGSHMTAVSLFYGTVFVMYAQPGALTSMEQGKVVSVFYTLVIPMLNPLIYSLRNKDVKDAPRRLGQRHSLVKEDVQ
Method in brief: as §1

UniProt Q8VGV1 = molecular target: T14, UniProt Q8VGV1
T14 sequence (whole entry): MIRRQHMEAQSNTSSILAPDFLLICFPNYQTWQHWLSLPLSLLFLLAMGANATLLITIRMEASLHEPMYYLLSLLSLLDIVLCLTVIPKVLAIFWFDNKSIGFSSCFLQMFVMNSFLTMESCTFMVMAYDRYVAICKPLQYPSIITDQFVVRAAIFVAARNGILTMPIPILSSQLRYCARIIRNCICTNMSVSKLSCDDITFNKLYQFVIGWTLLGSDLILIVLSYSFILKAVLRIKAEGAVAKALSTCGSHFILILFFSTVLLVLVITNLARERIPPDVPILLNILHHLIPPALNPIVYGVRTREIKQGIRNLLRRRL
Method in brief: as §1

UniProt Q8VGV7 = molecular target: T15, UniProt Q8VGV7
T15 sequence (whole entry): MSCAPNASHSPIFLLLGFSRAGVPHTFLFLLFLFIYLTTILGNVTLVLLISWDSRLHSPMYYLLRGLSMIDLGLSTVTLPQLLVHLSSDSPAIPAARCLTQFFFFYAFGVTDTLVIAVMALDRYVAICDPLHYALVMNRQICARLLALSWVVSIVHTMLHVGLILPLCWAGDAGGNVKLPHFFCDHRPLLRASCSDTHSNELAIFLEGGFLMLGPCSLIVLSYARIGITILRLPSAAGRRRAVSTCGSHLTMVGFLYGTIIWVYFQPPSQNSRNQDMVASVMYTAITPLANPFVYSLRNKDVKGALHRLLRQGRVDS
Method in brief: as §1

UniProt Q8VGX3 = molecular target: T16, UniProt Q8VGX3
T16 sequence (whole entry): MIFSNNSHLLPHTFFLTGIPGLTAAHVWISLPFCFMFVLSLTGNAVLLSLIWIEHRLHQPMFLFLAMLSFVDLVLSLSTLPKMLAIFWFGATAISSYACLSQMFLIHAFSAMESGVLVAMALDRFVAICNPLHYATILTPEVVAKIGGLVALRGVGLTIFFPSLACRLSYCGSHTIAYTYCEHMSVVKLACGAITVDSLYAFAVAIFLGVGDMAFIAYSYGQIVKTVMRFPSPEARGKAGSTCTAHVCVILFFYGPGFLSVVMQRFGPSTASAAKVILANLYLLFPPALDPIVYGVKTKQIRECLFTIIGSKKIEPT
Method in brief: as §1

UniProt Q8VGX5 = molecular target: T17, UniProt Q8VGX5
T17 sequence (whole entry): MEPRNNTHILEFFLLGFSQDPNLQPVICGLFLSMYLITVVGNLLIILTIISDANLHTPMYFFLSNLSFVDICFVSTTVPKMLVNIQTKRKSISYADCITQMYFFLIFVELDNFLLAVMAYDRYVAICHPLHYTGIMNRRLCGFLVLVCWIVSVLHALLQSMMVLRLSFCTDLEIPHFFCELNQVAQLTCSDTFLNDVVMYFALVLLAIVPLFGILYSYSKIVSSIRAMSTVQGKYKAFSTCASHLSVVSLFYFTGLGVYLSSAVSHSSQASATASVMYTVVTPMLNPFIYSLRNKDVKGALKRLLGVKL
Method in brief: as §1

Row | Structure (SMILES) | odorant receptor agonist call (UniProt Q8VGC6) | odorant receptor agonist call (UniProt Q8VGD7) | odorant receptor agonist call (UniProt Q8VGH1) | odorant receptor agonist call (UniProt Q8VGJ1) | odorant receptor agonist call (UniProt Q8VGJ3) | odorant receptor agonist call (UniProt Q8VGJ5) | odorant receptor agonist call (UniProt Q8VGL0) | odorant receptor agonist call (UniProt Q8VGL7) | odorant receptor agonist call (UniProt Q8VGM2) | odorant receptor agonist call (UniProt Q8VGP6) | odorant receptor agonist call (UniProt Q8VGQ3) | odorant receptor agonist call (UniProt Q8VGT4) | odorant receptor agonist call (UniProt Q8VGU3) | odorant receptor agonist call (UniProt Q8VGV1) | odorant receptor agonist call (UniProt Q8VGV7) | odorant receptor agonist call (UniProt Q8VGX3) | odorant receptor agonist call (UniProt Q8VGX5)
1 | CCC(=O)C(=O)CC | inactive | inactive | inactive | inactive | inactive | inactive | inactive | inactive | inactive | inactive | inactive | inactive | inactive | inactive | inactive | inactive | inactive
2 | CC1=CCC2CC1C2(C)C (stereo not given) | inactive | – | – | – | – | – | – | – | – | – | – | – | – | – | – | – | –
3 | CCOC(=O)C(C)C | inactive | inactive | inactive | inactive | inactive | active | inactive | active | inactive | inactive | inactive | inactive | inactive | inactive | inactive | inactive | inactive
